Measurements gathered from unrelated publications.
Lines come from different studies, so protocols differ.
Target: 5-hydroxytryptamine receptor 1A (HTR1A, Homo sapiens, UniProt P08908)
Residues used in one study (P08908 1-422): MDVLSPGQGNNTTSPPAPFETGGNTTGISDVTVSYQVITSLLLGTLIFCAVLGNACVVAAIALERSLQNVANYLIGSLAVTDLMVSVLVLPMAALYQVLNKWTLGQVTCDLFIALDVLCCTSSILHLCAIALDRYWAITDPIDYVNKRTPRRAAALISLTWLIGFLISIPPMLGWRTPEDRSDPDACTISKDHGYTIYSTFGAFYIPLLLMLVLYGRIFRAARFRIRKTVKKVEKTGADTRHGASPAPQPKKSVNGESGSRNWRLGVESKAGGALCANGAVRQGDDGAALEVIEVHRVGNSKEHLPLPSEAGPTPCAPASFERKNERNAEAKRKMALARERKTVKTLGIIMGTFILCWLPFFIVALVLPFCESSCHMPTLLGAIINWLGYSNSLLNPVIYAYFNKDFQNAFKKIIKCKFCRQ

assay | setting | measurement | result | SMILES
ligand displacement, radioligand | 10 µM | inhibition | 31.5% | Oc1cccc(Nc2nc(-c3ccc(F)cc3F)cs2)c1
ligand displacement, radioligand | 10 µM | inhibition | 4% | O=C(Nc1ccc(S(=O)(=O)N2CCC(Cl)CC2)cc1)c1ccc([N+](=O)[O-])o1
ligand displacement, radioligand | 10 µM | inhibition | 15.5% | CN([C@@H]1CCc2c(CC(=O)O)c3ccccc3n2C1)S(=O)(=O)c1ccc(F)cc1
ligand displacement, radioligand | 10 µM | inhibition | 0% | CCN(Cc1ccccc1C(F)(F)F)C(=O)C1CCN(S(=O)(=O)c2ccc3[nH]ncc3c2)CC1
ligand displacement, radioligand | 10 µM | inhibition | < 50% | COc1cc2c3c(c1OC)-c1cc4c(cc1CC3N(C)CC2c1ccccc1)OCO4 (stereo not shown)
ligand displacement, radioligand | 10 µM | inhibition | 20% | O=C1N=C(N2CCCCN2)S/C1=C\c1ccc(F)cc1O
ligand displacement, radioligand | 10 µM | inhibition | -13.5% | CCCCCCOc1c(OC)cc2c3c1-c1cc4c(cc1CC3N(C)CC2c1ccccc1)OCO4 (stereo not shown)
ligand displacement, radioligand | 10 µM | inhibition | 22% | CCN(CC)c1ccc(C2Nc3ccc(C(=O)c4ccccc4)cc3NC3=C2C(=O)CC(C)(C)C3)cc1 (stereo not shown)
ligand displacement, radioligand | 10 µM | inhibition | 8.55% | CC1=C(C#N)C(c2ccc3c(c2)c(NC(=O)c2ccccc2C)nn3C)C(C#N)=C(C)N1
ligand displacement | 1 µM | inhibition | 20.6% | CN1CCN(CCCOc2ccc(=O)n(-c3ccc(Cl)c(Cl)c3)n2)CC1
ligand displacement, radioligand | 10 µM | inhibition | 23.8% | COc1cc(NC(C)=O)c(Cl)cc1C(=O)Nc1nccs1
ligand displacement, radioligand | 10 µM | inhibition | 37.9% | c1ccc(N2CCN(Cc3nc4ccccc4[nH]3)CC2)nc1
ligand displacement | 10 µM | inhibition | -8.04% | N#Cc1cc(Cn2c(N3CCCC3)nc3ccccc32)ccc1F
ligand displacement | 1 µM | inhibition | 18.5% | COc1ccc(-n2nc(OCCCN3CCCCC3)ccc2=O)cc1
cAMP, agonist, luciferase |  | Emax | 4.4% | O=C(CCCN1CCCN(c2ccc(Cl)cc2)CC1)c1ccc(F)cc1
ligand displacement | 10 µM | inhibition | 0.33% | CCCNc1nc2ccccc2n1Cc1ccc(Cl)cc1
